Data set [1] has as its target T1, Angiotensin-converting enzyme (Rattus norvegicus, UniProt P47820).
T1 sequence (P47820 whole entry): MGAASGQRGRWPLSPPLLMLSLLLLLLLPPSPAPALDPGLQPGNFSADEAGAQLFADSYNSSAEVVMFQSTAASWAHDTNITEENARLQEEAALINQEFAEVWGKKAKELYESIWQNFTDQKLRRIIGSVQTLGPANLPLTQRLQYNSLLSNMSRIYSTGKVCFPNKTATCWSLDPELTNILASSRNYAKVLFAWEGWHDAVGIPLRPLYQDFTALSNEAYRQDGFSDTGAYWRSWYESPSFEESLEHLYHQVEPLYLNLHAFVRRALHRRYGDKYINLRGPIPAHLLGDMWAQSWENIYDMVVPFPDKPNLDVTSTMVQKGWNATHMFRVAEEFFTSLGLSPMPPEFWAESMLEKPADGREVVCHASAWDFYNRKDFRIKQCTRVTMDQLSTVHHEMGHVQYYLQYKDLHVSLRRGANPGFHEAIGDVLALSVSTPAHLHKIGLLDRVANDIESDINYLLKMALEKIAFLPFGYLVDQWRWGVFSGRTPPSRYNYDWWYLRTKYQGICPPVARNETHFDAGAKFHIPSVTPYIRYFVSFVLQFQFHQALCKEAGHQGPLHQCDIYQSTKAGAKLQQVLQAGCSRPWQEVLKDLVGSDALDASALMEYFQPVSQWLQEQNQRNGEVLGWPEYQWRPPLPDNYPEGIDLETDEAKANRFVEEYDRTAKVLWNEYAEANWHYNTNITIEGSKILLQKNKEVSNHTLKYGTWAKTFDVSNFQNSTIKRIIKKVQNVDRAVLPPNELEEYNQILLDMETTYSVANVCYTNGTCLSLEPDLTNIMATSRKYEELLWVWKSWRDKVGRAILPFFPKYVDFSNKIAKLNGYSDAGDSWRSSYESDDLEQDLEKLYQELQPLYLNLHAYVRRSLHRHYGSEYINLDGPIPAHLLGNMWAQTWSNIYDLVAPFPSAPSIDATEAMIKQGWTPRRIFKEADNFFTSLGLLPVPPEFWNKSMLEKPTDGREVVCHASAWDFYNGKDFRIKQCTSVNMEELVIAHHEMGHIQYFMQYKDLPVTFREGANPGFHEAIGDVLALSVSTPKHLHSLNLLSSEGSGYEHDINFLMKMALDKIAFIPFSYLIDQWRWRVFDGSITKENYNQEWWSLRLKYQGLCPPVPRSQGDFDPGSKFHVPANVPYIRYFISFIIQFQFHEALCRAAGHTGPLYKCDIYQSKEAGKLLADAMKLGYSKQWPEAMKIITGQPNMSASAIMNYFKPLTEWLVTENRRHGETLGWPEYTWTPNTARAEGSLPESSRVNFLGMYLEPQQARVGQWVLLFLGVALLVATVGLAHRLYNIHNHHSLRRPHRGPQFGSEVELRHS
The data set can be described thus: Compound was tested for inhibitory activity against angiotensin I converting enzyme.

The nature of data set [2]: The acid dissociation constant, pKa was determined.'a' represents value of C-terminus carboxylic acid. It counts as physicochemical. The gist of the method:
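Ionization constants came from potentiometric titration at 25 °C on a thermostated automatic titrator, with pKa calculated from the pH–volume data. For one ester, constants were instead determined by the partition method in Miglyol 812–aqueous buffer systems.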

A short description of data set [3]: Compound was tested for its maximum lipophilicity. Particulars: octanol/water. It counts as physicochemical. The gist of the method:
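Shake-flask distribution coefficients in octanol–aqueous buffer across pH, run in triplicate and reported as the mean. Aqueous phases were HCl below pH 2, McIlvaine citrate-phosphate at pH 2.2–4.8, and Sorensen phosphate above pH 5, all at ionic strength 0.02. Phases were assayed before and after partitioning by UV or reversed-phase HPLC. Maximum lipophilicity was taken from the distribution–pH profile.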

Data set [4] addresses T2, Angiotensin-converting enzyme (Rattus norvegicus) (UniProt P47820).
T2 sequence (whole entry): T1 sequence (P47820 whole entry)
Description: Relative inhibitory activity against angiotensin I converting enzyme.

The nature of data set [5]: The acid dissociation constant, pKa was determined. a'' represents value of C-terminus carboxylic acid. It counts as physicochemical. The procedure, abridged:
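Ionization constants measured by potentiometric titration at 25 °C on a thermostated automatic titrator, with pKa calculated from pH-volume data. For one ester prodrug, constants were instead obtained by the partition method in Miglyol 812-aqueous buffer systems.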

Data set [6] is described as follows: Ratio of biliary and urinary excretion of angiotensin converting enzyme inhibitors in male rat after intravenous dosing. It counts as functional, Urine.
Data set [7] is described as follows: The acid dissociation constant, pKa was determined. 'a' represents value of C-terminus carboxylic acid. It counts as physicochemical. The gist of the method:
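Potentiometric titration at 25 °C on a thermostated automatic titrator. pKa values were calculated from pH–volume data. For one ester compound, ionization constants were instead obtained by the partition method in Miglyol 812–aqueous buffer systems.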

On to `C[C@H](N[C@@H](CCc1ccccc1)C(=O)O)C(=O)N1N=C(c2ccccc2)S[C@H]1C(=O)O`, for which, in data set [1], the IC50 (as a rule, the concentration that gives 50% inhibition) is 1.5 nM. This counts as single-digit nanomolar.

For the compound `C[C@H](N[C@@H](CCc1ccccc1)C(=O)O)C(=O)N1CCC[C@H]1C(=O)O` [ENALAPRILAT ANHYDROUS], the pKa – broadly, the pH at which an ionisable group is half protonated – in data set [2] came out at 8.02. For the same compound, the “Log Dmax” value in data set [3] is given as -0.7.

Take `CC1=NN(C(=O)CCS)C(C(=O)O)S1` (stereo not given): the Relative activity in data set [4] was found to be 2.5.

In data set [4], `O=C(O)C1SC(c2ccccc2)=NN1C(=O)CCS` (stereo not given) came in with a Relative activity of 1.3.

For `CCOC(=O)[C@H](CCc1ccccc1)N[C@@H](C)C(=O)N1CC2(C[C@H]1C(=O)O)SCCS2`, in data set [2], the pKa was 5.5. For the same compound, the “Log Dmax” value in data set [3] is listed as 0.87.

On to `CC(C)(C)C1=NN(C(=O)CCS)C(C(=O)O)S1` (stereo not given), for which, in data set [4], the Relative activity was determined as 5.6.

On to `NCCCC[C@H](N[C@@H](CCc1ccccc1)C(=O)O)C(=O)N1CCC[C@H]1C(=O)O` [LISINOPRIL ANHYDROUS], for which the pKa in data set [5] turned out to be 11.1. For the same compound, the “Log Dmax” value in data set [3] is -2.86.

Turning to `CCC[C@H](N[C@@H](C)C(=O)N1N=C(C(C)(C)C)S[C@H]1C(=O)O)C(=O)O`, in data set [1], inhibition was half-maximal at 0.6 nM (IC50).

`CC(C)(C)C1=NN(C(=O)[C@H](CCCCN)N[C@@H](CCc2ccccc2)C(=O)O)[C@H](C(=O)O)S1`: half-maximal inhibition in data set [1] (IC50) required 0.7 nM.

On to `CCOC(=O)[C@H](CCc1ccccc1)N[C@@H](C)C(=O)N1N=C(C(C)(C)C)S[C@H]1C(=O)O` [UTIBAPRIL], for which the pKa in data set [2] stood at 5.4. The “Log Dmax” value in data set [3] turned out to be 1.61.

In data set [2], `C[C@H](N[C@@H](CCc1ccccc1)C(=O)O)C(=O)N1N=C(C(C)(C)C)S[C@H]1C(=O)O` [UTIBAPRILAT] registered a pKa of 8. Besides, the “Log Dmax” value in data set [3] came to 1.19. In data set [6], the Ratio came to 14.6. In addition, the IC50 in data set [1] amounted to 0.51 nM.

In the case of `COc1ccc(C2=NN(C(=O)CCS)C(C(=O)O)S2)cc1` (stereo not given), the Relative activity in data set [4] was found to be 1.3.

For the compound `O=C(O)C1SC(C2CCCCC2)=NN1C(=O)CCS` (stereo not given), in data set [4], the Relative activity worked out at 6.3.

`O=C(O)C1SC(C23CC4CC(CC(C4)C2)C3)=NN1C(=O)CCS` (stereo not given): the Relative activity in data set [4] came to 1.3.

In data set [7], `CCOC(=O)[C@H](CCc1ccccc1)N[C@@H](C)C(=O)N1CCC[C@H]1C(=O)O` had a pKa of 5.49. In addition, in data set [3], the “Log Dmax” value is listed as -0.06.

On to `O=C(O)C1SC(c2ccco2)=NN1C(=O)CCS` (stereo not given), for which, in data set [4], the Relative activity amounted to 1.

In turn, `O=C(O)C1SC(c2ccc(C(F)(F)F)cc2)=NN1C(=O)CCS` (stereo not given) gave a Relative activity in data set [4] of 1.6.

Values taken from ChEMBL document CHEMBL1125747, “Design, synthesis, and physicochemical properties of a novel, conformationally restricted 2,3-dihydro-1,3,4-thiadiazole-containing angiotensin converting enzyme inhibitor which is preferentially eliminated by the biliary route in rats” (J Med Chem, 1991).
